# Where a SMILES comes first, the peptide text is derived from it.
# Legend:
# [1] = Toxicity in human erythrocytes assessed as hemolysis at 24 uM after 40 mins; assay type: cell-based, Erythrocyte; conditions: read-out: Activity
# Summary of the method: (§1)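 Human red blood cells suspended in 0.9% (w/v) NaCl and incubated 40 min at 37 °C with gentle mixing with serial 2-fold peptide dilutions (peptide predissolved in 20% ethanol). Spun 5 min at 900g; supernatant read at 415 nm. Cells lysed in distilled water set the 100% lysis reference.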
# [2] = Toxicity in human erythrocytes assessed as hemolysis at 12 uM after 40 mins; assay type: cell-based, Erythrocyte; conditions: read-out: Activity; summary of the method: as §1
# [3] = Toxicity in human erythrocytes assessed as hemolysis at 6 uM after 40 mins; assay type: cell-based, Erythrocyte; conditions: read-out: Activity; summary of the method: as §1
# [4] = Toxicity in human erythrocytes assessed as hemolysis at 1.5 uM after 40 mins; assay type: cell-based, Erythrocyte; conditions: read-out: Activity; summary of the method: as §1
# [5] = Toxicity in human erythrocytes assessed as hemolysis at 3 uM after 40 mins; assay type: cell-based, Erythrocyte; conditions: read-out: Activity; summary of the method: as §1
# Acinetobacter baumannii = assay: Antibacterial activity against Acinetobacter baumannii ATCC 19606 after 18 to 20 hrs by microbroth dilution method; assay type: functional
# Summary of the method: (§2)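 CLSI microbroth dilution, adapted. Mid-log bacteria, 2 × 10^6 CFU/mL in Mueller-Hinton broth, mixed 1:1 with MH broth holding peptide in serial 2-fold dilutions in 20% ethanol (0.75-48 μM). Incubated 18-20 h at 37 °C; growth read as A600. MIC is the lowest concentration giving 100% growth inhibition.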
# Pseudomonas aeruginosa [6] = assay: Antibacterial activity against Pseudomonas aeruginosa ATCC 15692 after 18 to 20 hrs by microbroth dilution method; assay type: functional; summary of the method: as §2
# Escherichia coli [7] = assay: Antibacterial activity against Escherichia coli D21 after 18 to 20 hrs by microbroth dilution method; assay type: functional; summary of the method: as §2
# Streptococcus pyogenes = assay: Antibacterial activity against Streptococcus pyogenes ATCC 21547 after 18 to 20 hrs by microbroth dilution method; assay type: functional; summary of the method: as §2
# Acinetobacter junii = assay: Antibacterial activity against […] Acinetobacter junii RT-4 after 18 to 20 hrs by microbroth dilution method; assay type: functional; summary of the method: as §2
# Candida albicans = assay: Antifungal activity against Candida albicans ATCC 10231 after 18 to 20 hrs by microbroth dilution method; assay type: functional
# Summary of the method: (§3)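 Yeasts tested by adapted CLSI microbroth dilution in Winge medium. Peptide given in serial 2-fold dilutions (0.75-48 μM, made in 20% ethanol). Incubation 18-20 h at 30 °C, read at A600. MIC taken as the concentration giving complete (100%) growth inhibition.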
# Enterococcus faecalis = assay: Antibacterial activity against Enterococcus faecalis ATCC 29212 after 18 to 20 hrs by microbroth dilution method; assay type: functional; summary of the method: as §2
# [8] = tested on: Schizosaccharomyces pombe; assay: Antifungal activity against Schizosaccharomyces pombe after 18 to 20 hrs by microbroth dilution method; assay type: functional; summary of the method: as §3
# Pseudomonas aeruginosa [9] = assay: Antibacterial activity against Pseudomonas aeruginosa ATCC 27853 after 18 to 20 hrs by microbroth dilution method; assay type: functional; summary of the method: as §2
# [10] = tested on: Yersinia pseudotuberculosis; assay: Antibacterial activity against Yersinia pseudotuberculosis YPIII after 18 to 20 hrs by microbroth dilution method; assay type: functional
# Summary of the method: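 Broth microdilution adapted from CLSI. Mid-log bacteria at 2 × 10^6 CFU/mL in Mueller-Hinton broth were mixed 1:1 with MH broth containing peptide in serial 2-fold dilutions (peptide in 20% ethanol), 0.75-48 μM. Plates were incubated 18-20 h at 37 °C and growth was read as A600. MIC is the concentration giving 100% growth inhibition.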
# Staphylococcus capitis = assay: Antibacterial activity against Staphylococcus capitis after 18 to 20 hrs by microbroth dilution method; assay type: functional; summary of the method: as §2
# [11] = tested on: Staphylococcus epidermidis; assay: Antibacterial activity against Staphylococcus epidermidis ATCC 12228 after 18 to 20 hrs by microbroth dilution method; assay type: functional; summary of the method: as §2
# Staphylococcus aureus [12] = assay: Antibacterial activity against Staphylococcus aureus Cowan I after 18 to 20 hrs by microbroth dilution method; assay type: functional; summary of the method: as §2
# Pseudomonas syringae = assay: Antibacterial activity against Pseudomonas syringae pv tobaci after 18 to 20 hrs by microbroth dilution method; assay type: functional; summary of the method: as §2
# Priestia megaterium = assay: Antibacterial activity against Bacillus megaterium Bm11 after 18 to 20 hrs by microbroth dilution method; assay type: functional; summary of the method: as §2
# Escherichia coli [13] = assay: Antibacterial activity against Escherichia coli ATCC 25922 after 18 to 20 hrs by microbroth dilution method; assay type: functional; summary of the method: as §2
# Staphylococcus aureus [14] = assay: Antibacterial activity against Staphylococcus aureus ATCC 25923 after 18 to 20 hrs by microbroth dilution method; assay type: functional; summary of the method: as §2
# Saccharomyces cerevisiae = assay: Antifungal activity against Saccharomyces cerevisiae after 18 to 20 hrs by microbroth dilution method; assay type: functional; summary of the method: as §3
SMILES,"hemolysis at 40 min, 24 µM [1] [%]","hemolysis at 40 min, 12 µM [2] [%]","hemolysis at 40 min, 6 µM [3] [%]","hemolysis at 40 min, 1.5 µM [4] [%]","hemolysis at 40 min, 3 µM [5] [%]",MIC (Acinetobacter baumannii) [µM],MIC (Pseudomonas aeruginosa [6]) [µM],MIC (Escherichia coli [7]) [µM],MIC (Streptococcus pyogenes) [µM],MIC (Acinetobacter junii) [µM],MIC (Candida albicans) [µM],MIC (Enterococcus faecalis) [µM],MIC [8] [µM],MIC [10] [µM],MIC (Staphylococcus capitis) [µM],MIC [11] [µM],MIC (Staphylococcus aureus [12]) [µM],MIC (Pseudomonas syringae) [µM],MIC (Priestia megaterium) [µM],MIC (Escherichia coli [13]) [µM],other results
CC[C@@H](C)[C@@H](NC(=O)[C@H](N)CC(C)C)C(=O)N[C@H](CCCNC(=N)N)C(=O)NCC(=O)N[C@H](CC(C)C)C(=O)N[C@H](Cc1ccccc1)C(=O)N[C@H](CCCCN)C(=O)N[C@H](CO)C(=O)N[C@H](Cc1ccccc1)C(=O)N[C@H](Cc1c[nH]c2ccccc12)C(=O)N[C@H](CCC(N)=O)C(=O)N[C@@H](C(=O)N[C@H](Cc1ccccc1)C(N)=O)C(C)C [listing 1 of 2 here],81,49,15,1,6,,,,,,,,,,,,,,,,
CC[C@@H](C)[C@@H](NC(=O)[C@H](N)CC(C)C)C(=O)N[C@H](CCCNC(=N)N)C(=O)NCC(=O)N[C@H](CC(C)C)C(=O)N[C@H](Cc1ccccc1)C(=O)N[C@H](CCCCN)C(=O)N[C@H](CO)C(=O)N[C@H](Cc1ccccc1)C(=O)N[C@H](Cc1c[nH]c2ccccc12)C(=O)N[C@H](CCC(N)=O)C(=O)N[C@@H](C(=O)N[C@H](Cc1ccccc1)C(N)=O)C(C)C [listing 2 of 2 here],,,,,,6,> 48,12,6,6,12,12,1.5,24,6,6,3,6,1.5,12,MIC (Pseudomonas aeruginosa [9]): > 48 µM; MIC (Staphylococcus aureus [14]): 12 µM; MIC (Saccharomyces cerevisiae): > 48 µM
CC[C@H](C)[C@H](NC(=O)[C@H](CCCNC(=N)N)NC(=O)CNC(=O)[C@H](CC(C)C)NC(=O)[C@H](Cc1ccccc1)NC(=O)[C@H](CCCCN)NC(=O)[C@H](CO)NC(=O)[C@H](Cc1ccccc1)NC(=O)[C@H](Cc1c[nH]c2ccccc12)NC(=O)[C@@H]1CCCN1C(=O)[C@H](CC(C)C)NC(=O)[C@@H](N)Cc1ccccc1)C(=O)N[C@@H](CC(C)C)C(N)=O (H-FLPWFSKFLGRIL-NH2),93,64,19,4,9,12,> 48,24,6,12,12,12,6,6,3,3,3,12,3,12,MIC (Staphylococcus aureus [14]): 3 µM; MIC (Saccharomyces cerevisiae): 12 µM
CC[C@H](C)[C@H](NC(=O)[C@H](CCCNC(=N)N)NC(=O)CNC(=O)[C@H](CC(C)C)NC(=O)[C@H](Cc1ccccc1)NC(=O)[C@H](CCCCN)NC(=O)[C@H](CO)NC(=O)[C@H](Cc1ccccc1)NC(=O)[C@H](Cc1c[nH]c2ccccc12)NC(=O)[C@@H]1CCCN1C(=O)[C@@H](NC(=O)[C@@H](N)Cc1ccccc1)C(C)C)C(=O)N[C@@H](CC(C)C)C(N)=O (H-FVPWFSKFLGRIL-NH2),92,42,10,4.5,6,6,24,12,6,6,6,6,3,3,1.5,1.5,1.5,6,1.5,24,MIC (Pseudomonas aeruginosa [9]): > 48 µM; MIC (Staphylococcus aureus [14]): 3 µM; MIC (Saccharomyces cerevisiae): 6 µM
CC[C@H](C)[C@H](NC(=O)[C@H](CCCNC(=N)N)NC(=O)[C@H](CC(C)C)NC(=O)[C@H](CC(C)C)NC(=O)[C@H](Cc1ccccc1)NC(=O)[C@H](CCCCN)NC(=O)[C@H](CO)NC(=O)[C@H](Cc1ccccc1)NC(=O)[C@H](Cc1c[nH]c2ccccc12)NC(=O)[C@H](CCC(N)=O)NC(=O)[C@@H](NC(=O)[C@@H](N)Cc1ccccc1)C(C)C)C(=O)N[C@@H](CC(C)C)C(N)=O (H-FVQWFSKFLLRIL-NH2),83,80,80,69,78,48,> 48,48,6,> 48,> 48,48,6,6,> 48,3,48,> 48,48,> 48,MIC (Pseudomonas aeruginosa [9]): > 48 µM; MIC (Staphylococcus aureus [14]): 48 µM
